Assay results taken from ChEMBL document CHEMBL2034864, “Synthesis, characterization, antimicrobial activities and QSAR studies of some 10a-phenylbenzo[b]indeno[1,2-e][1,4]thiazin-11(10aH)-ones” (2012).
In brackets after ≈: the same amount, converted by molar mass. Activity calls are given as the source filed them. The calls are words filed in the database; no cut-off is given here.

Legend:
Candida albicans = assay: Antifungal activity against Candida albicans MTCC 183 after 72 hrs by serial dilution technique; type: functional
Outline: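 Compounds were dissolved in DMSO as stock, diluted to 100 µg/mL in potato dextrose broth, then two-fold serially diluted from 100 to 1.56 µg/mL. Fungi were grown in Sabouraud dextrose broth at 28 °C: A. fumigatus for 2–3 weeks, C. albicans for 48 h. Spores were centrifuged, washed in sterile water and inoculated in triplicate, then incubated 72 h at 28 °C. MIC was assigned by CFU assay. Controls were fluconazole and DMSO.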

Escherichia coli = assay: Antibacterial activity against Escherichia coli MTCC 42 after 24 hrs by serial dilution technique; type: functional; settings: for MIC: Escherichia coli, MTCC 42, 24 h
Outline: (§1)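 Compounds were dissolved in DMSO as stock, diluted to 100 µg/mL in Luria broth, then two-fold serially diluted from 100 to 1.56 µg/mL. Bacteria were grown in Luria broth at 37 °C, centrifuged and washed three times with PBS. They were inoculated into each dilution in triplicate and incubated 24 h at 37 °C. Growth was read visually and spectrophotometrically. Controls were penicillin, streptomycin and DMSO. MIC is in µmol/mL.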

Bacillus subtilis = assay: Antibacterial activity against Bacillus subtilis MTCC 441 after 24 hrs by serial dilution technique; type: functional; settings: for MIC: Bacillus subtilis, MTCC 441, 24 h; outline: as §1
Staphylococcus aureus = assay: Antibacterial activity against Staphylococcus aureus MTCC 7443 after 24 hrs by serial dilution technique; type: functional; settings: for MIC: Staphylococcus aureus, MTCC 7443, 24 h; outline: as §1
Aspergillus fumigatus = assay: Antifungal activity against Aspergillus fumigatus MTCC 2550 after 72 hrs by serial dilution technique
Pseudomonas aeruginosa = assay: Antibacterial activity against Pseudomonas aeruginosa MTCC 7952 after 24 hrs by serial dilution technique; type: functional; settings: for MIC: Pseudomonas aeruginosa, MTCC 7952, 24 h; outline: as §1
[1] = Candida albicans, MTCC 183, 72 h
[2] = Aspergillus fumigatus, MTCC 2550, 72 h

Row | Structure (SMILES) | MIC (Candida albicans) | -logMIC (Escherichia coli) | MIC (Escherichia coli) [µM] | -logMIC (Bacillus subtilis) | MIC (Bacillus subtilis) [µM] | -logMIC (Staphylococcus aureus) | MIC (Staphylococcus aureus) [µM] | MIC (Aspergillus fumigatus) | MIC (Candida albicans; [1]) [µM] | MIC (Aspergillus fumigatus; [2]) [µM] | -logMIC (Candida albicans) | -logMIC (Pseudomonas aeruginosa) | MIC (Pseudomonas aeruginosa) [µM] | -logMIC (Aspergillus fumigatus)
1 | O=C1c2ccccc2C2=Nc3ccccc3SC12c1ccc(Cl)cc1 (stereo unspecified) | inactive | 2.37 | 4.3 (≈ 1.56 µg/mL) | 1.46 | 34.6 (≈ 12.5 µg/mL) | 0.86 | 138 (≈ 50.1 µg/mL) | inactive | – | – | – | – | – | –
2 | OC(Cn1cncn1)(Cn1cncn1)c1ccc(F)cc1F [FLUCONAZOLE] | – | – | – | – | – | – | – | – | 10.1 (≈ 3.09 µg/mL) | 10.1 (≈ 3.09 µg/mL) | – | – | – | –
3 | COc1ccc(C23Sc4cc(C)ccc4N=C2c2ccccc2C3=O)cc1 (stereo unspecified) | – | 1.17 | 67.3 (≈ 25 µg/mL) | 1.47 | 33.6 (≈ 12.5 µg/mL) | 1.17 | 67.3 (≈ 25 µg/mL) | – | 33.6 (≈ 12.5 µg/mL) | 135 (≈ 50 µg/mL) | 1.47 | 1.17 | 67.3 (≈ 25 µg/mL) | 0.87
4 | Cc1ccc2c(c1)SC1(c3ccccc3)C(=O)c3ccccc3C1=N2 (stereo unspecified) | – | – | – | 0.83 | 146 (≈ 50 µg/mL) | 2.35 | 4.5 (≈ 1.54 µg/mL) | – | 36.6 (≈ 12.5 µg/mL) | 73.2 (≈ 25 µg/mL) | 1.44 | 1.13 | 73.3 (≈ 25 µg/mL) | 1.14
5 | O=C1c2ccccc2C2=Nc3ccc(Br)cc3SC12c1ccc(Cl)cc1 (stereo unspecified) | – | 1.24 | 56.9 (≈ 25.1 µg/mL) | 1.55 | 28.4 (≈ 12.5 µg/mL) | 2.15 | 7.1 (≈ 3.13 µg/mL) | – | 28.4 (≈ 12.5 µg/mL) | 28.4 (≈ 12.5 µg/mL) | 1.55 | 1.24 | 57 (≈ 25.1 µg/mL) | 1.55
6 | Cc1ccc(C23Sc4cc(C)ccc4N=C2c2ccccc2C3=O)cc1 (stereo unspecified) | – | 1.45 | 35.2 (≈ 12.5 µg/mL) | 0.85 | 141 (≈ 50 µg/mL) | – | – | – | 70.4 (≈ 25 µg/mL) | 141 (≈ 50 µg/mL) | 1.15 | 1.15 | 70.4 (≈ 25 µg/mL) | 0.85
7 | COc1ccc2c(c1)SC1(c3ccc(C)cc3)C(=O)c3ccccc3C1=N2 (stereo unspecified) | – | 2.38 | 4.2 (≈ 1.56 µg/mL) | 1.17 | 67.3 (≈ 25 µg/mL) | 0.87 | 135 (≈ 50 µg/mL) | – | 16.8 (≈ 6.24 µg/mL) | 67.3 (≈ 25 µg/mL) | 1.77 | 1.47 | 33.6 (≈ 12.5 µg/mL) | 1.17
8 | O=C1c2ccccc2C2=Nc3ccc(Br)cc3SC12c1ccccc1 (stereo unspecified) | – | 1.21 | 61.7 (≈ 25.1 µg/mL) | 1.21 | 61.7 (≈ 25.1 µg/mL) | 0.91 | 123 (≈ 50.1 µg/mL) | – | 30.8 (≈ 12.5 µg/mL) | 30.8 (≈ 12.5 µg/mL) | 1.51 | 1.81 | 15.4 (≈ 6.26 µg/mL) | 1.51
9 | COc1ccc2c(c1)SC1(c3ccc(Cl)cc3)C(=O)c3ccccc3C1=N2 (stereo unspecified) | – | 1.19 | 63.9 (≈ 25 µg/mL) | 1.5 | 31.9 (≈ 12.5 µg/mL) | 1.8 | 15.9 (≈ 6.23 µg/mL) | – | 31.9 (≈ 12.5 µg/mL) | 31.9 (≈ 12.5 µg/mL) | 1.5 | 1.19 | 63.9 (≈ 25 µg/mL) | 1.5
10 | Cc1ccc(C23Sc4ccccc4N=C2c2ccccc2C3=O)cc1 (stereo unspecified) | inactive | – | – | 1.14 | 73.2 (≈ 25 µg/mL) | 0.53 | 293 (≈ 100 µg/mL) | inactive | – | – | – | 1.14 | 73.2 (≈ 25 µg/mL) | –
11 | CN[C@@H]1[C@H](O[C@H]2[C@H](O[C@H]3[C@H](O)[C@@H](O)[C@H](N=C(N)N)[C@@H](O)[C@@H]3N=C(N)N)O[C@@H](C)[C@]2(O)C=O)O[C@@H](CO)[C@H](O)[C@H]1O [STREPTOMYCIN] | – | – | 5.3 (≈ 3.08 µg/mL) | – | 10.7 (≈ 6.22 µg/mL) | – | 10.7 (≈ 6.22 µg/mL) | – | – | – | – | – | 2.6 (≈ 1.51 µg/mL) | –
12 | Cc1ccc(C23Sc4cc(Br)ccc4N=C2c2ccccc2C3=O)cc1 (stereo unspecified) | – | 1.23 | 59.4 (≈ 25 µg/mL) | 1.53 | 29.8 (≈ 12.5 µg/mL) | 0.92 | 119 (≈ 50.1 µg/mL) | – | 119 (≈ 50.1 µg/mL) | 119 (≈ 50.1 µg/mL) | 0.92 | 1.23 | 59.4 (≈ 25 µg/mL) | 0.92
13 | Cc1ccc2c(c1)SC1(c3ccc(Cl)cc3)C(=O)c3ccccc3C1=N2 (stereo unspecified) | – | 1.18 | 66.6 (≈ 25 µg/mL) | 1.18 | 66.5 (≈ 25 µg/mL) | – | – | – | 66.6 (≈ 25 µg/mL) | 133 (≈ 50.1 µg/mL) | 1.18 | 1.18 | 66.6 (≈ 25 µg/mL) | 0.88
14 | COc1ccc(C23Sc4cc(Br)ccc4N=C2c2ccccc2C3=O)cc1 (stereo unspecified) | – | 1.84 | 14.3 (≈ 6.24 µg/mL) | 2.15 | 7.1 (≈ 3.1 µg/mL) | 2.15 | 7.1 (≈ 3.1 µg/mL) | – | 14.3 (≈ 6.24 µg/mL) | 14.3 (≈ 6.24 µg/mL) | 1.84 | 1.24 | 57.4 (≈ 25 µg/mL) | 1.84
15 | CC1(C)S[C@@H]2[C@H](NC(=O)Cc3ccccc3)C(=O)N2[C@H]1C(=O)O [PENICILLIN G] | – | – | 37.4 (≈ 12.5 µg/mL) | – | 4.6 (≈ 1.54 µg/mL) | – | 4.6 (≈ 1.54 µg/mL) | – | – | – | – | – | 18.7 (≈ 6.25 µg/mL) | –
16 | O=C1c2ccccc2C2=Nc3ccccc3SC12c1ccccc1 (stereo unspecified) | – | 1.42 | 38.2 (≈ 12.5 µg/mL) | 1.12 | 76.4 (≈ 25 µg/mL) | 0.82 | 153 (≈ 50 µg/mL) | – | 76.4 (≈ 25 µg/mL) | 76.4 (≈ 25 µg/mL) | 1.12 | 1.42 | 38.2 (≈ 12.5 µg/mL) | 1.12
17 | COc1ccc(C23Sc4cc(OC)ccc4N=C2c2ccccc2C3=O)cc1 (stereo unspecified) | – | 1.79 | 16.1 (≈ 6.24 µg/mL) | 2.4 | 4 (≈ 1.55 µg/mL) | 1.79 | 16.1 (≈ 6.24 µg/mL) | – | 64.5 (≈ 25 µg/mL) | 64.5 (≈ 25 µg/mL) | 1.19 | – | – | 1.19
18 | COc1ccc(C23Sc4ccccc4N=C2c2ccccc2C3=O)cc1 (stereo unspecified) | inactive | 1.15 | 70 (≈ 25 µg/mL) | – | – | 0.85 | 140 (≈ 50 µg/mL) | inactive | – | – | – | – | – | –
19 | COc1ccc2c(c1)SC1(c3ccccc3)C(=O)c3ccccc3C1=N2 (stereo unspecified) | inactive | – | – | 1.15 | 70 (≈ 25 µg/mL) | 0.85 | 140 (≈ 50 µg/mL) | inactive | – | – | – | 1.46 | 35 (≈ 12.5 µg/mL) | –
